The source of these data is article PMC3669666 (Biochemistry, 2013).

Values joined by “and” are separate entries in the source; they are usually repeats but may differ in a detail not shown here. Equal values may be shown once. Read-outs that look alike come from different tables or passages of the source.

For assay [1], the target named is X. laevis AHR1β (Xenopus laevis, UniProt Q4QY30). The assay is described as follows: Transactivation. Type of assay: cell-based. In short, it runs like this:
(§1)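 Same COS-7 co-transfection: AHR construct, X. laevis ARNT1, pGudLuc6.1 firefly reporter and pRL-TK control, total DNA 300 ng, triplicate wells. Graded FICZ (0.5% DMSO vehicle) was added 5 hours post-transfection. Cells were lysed 3 hours after dosing for dual luciferase. Firefly/Renilla ratio, minus vehicle, was normalized to each AHR's maximum. EC50 came from non-linear regression with background 0 and maximum 1; 3-4 replicates.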

Assay [2] addresses T1, frog AHR1β N325S mutant (Xenopus laevis, UniProt Q4QY30, N325S). Description: Transactivation. The class given is cell-based.
In assay [3] the target is chimeric frog AHR1β containing the mouse LBD (Xenopus laevis, UniProt P30561+Q4QY30). The assay is described as follows: Transactivation. The class given is cell-based. In short, it runs like this:
as §1

Assay [4] has as its target frog AHR1β A354S mutant (Xenopus laevis, UniProt Q4QY30, A354S). The assay is described as follows: Transactivation. Type of assay: cell-based. In short, it runs like this: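 COS-7 cells (DMEM, 10% FBS, 37°, 5% CO2) were seeded at 30,000/well. After 24 h, triplicate wells were co-transfected with 50 ng AHR plasmid, 50 ng X. laevis ARNT1, 20 ng pGudLuc6.1 (mouse CYP1A1 enhancer, four XREs) and 3 ng pRL-TK, totalling 300 ng. Five hours later, cells received 0.5% DMSO or graded FICZ. Firefly/Renilla luciferase was read at 3 h, vehicle-subtracted and normalized to maximum. EC50 came from nonlinear regression (bottom 0, top 1). n=3-4.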

In assay [5] the target is frog AHR1β A370S mutant (Xenopus laevis, UniProt Q4QY30, A370S). The assay is described as follows: Transactivation. Type of assay: cell-based.
Assay [6] concerns the target mouse AHR^b-1 (Mus musculus, UniProt P30561). The assay is described as follows: Transactivation. The class given is cell-based.
Assay [7] has as its system AHR1α. Particulars: AHR1α vs mouse AHR; cited from earlier work.
In assay [8] the target is frog AHR1β S263P mutant (Xenopus laevis, UniProt Q4QY30, S263P). The assay is described as follows: Transactivation. Type of assay: cell-based. In outline: (§2)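 COS-7 cells in DMEM with 10% FBS (37°, 5% CO₂), 30,000/well, transfected 24 hours later in triplicate wells. Each well received 50 ng AHR construct, 50 ng X. laevis ARNT1, 20 ng pGudLuc6.1 (CYP1A1 enhancer, four XREs) and 3 ng pRL-TK, with empty vector to 300 ng. After 5 hours, graded TCDD was added (0.5% DMSO), and cells were lysed 18 hours later. EC50 came from regression of fractional firefly/Renilla response (vehicle-subtracted, max=1); n=3-4.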

The subject of assay [9] is chimeric AHR (frog AHR1β with mouse LBD). Description: Velocity sedimentation analysis of [3H]TCDD binding. More on the design: species or system Xenopus laevis / mouse. Particulars: 2 nM [3H]TCDD, 18 hr at 4° C, sucrose gradients. In short, it runs like this:
(§3)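 They were incubated 18 hr at 4 °C with 2 nM [3H]TCDD, then run on sucrose gradients in a vertical rotor. Peak-fraction dpm minus unprogrammed-lysate dpm gave specific binding, expressed relative to wild-type AHR1β. AHR input was checked by western blot. Three replicates.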

Assay [10] addresses T2, frog AHR1β A354S/N325S mutant (Xenopus laevis, UniProt Q4QY30, A354S/N325S). The description is as above. Particulars: 2 nM [3H]TCDD, 18 hr at 4° C, sucrose gradients. In outline: as §3
The target of assay [11] is frog AHR1β KHSR mutant (R345K, D346H, T347S, G348R) (Xenopus laevis, UniProt Q4QY30, D346H/G348R/R345K/T347S). Description: Transactivation. Type of assay: cell-based.
Assay [12] relates to mouse AHR S359A. Particulars: S359A in mouse AHR vs wild type; cited from earlier work.
The target of assay [13] is frog AHR1β S294Q mutant (Xenopus laevis, UniProt Q4QY30, S294Q). Description: Transactivation. Type of assay: cell-based. In short, it runs like this:
as §2

Assay [14] has as its system AHR1β. Particulars: AHR1β vs mouse AHR; cited from earlier work.
The target of assay [15] is frog AHR1β T256A/S263P mutant (Xenopus laevis, UniProt Q4QY30, S263P/T256A). Description: Transactivation. The class given is cell-based. In outline: as §2
The target of assay [16] is T1, frog AHR1β N325S mutant. Description: Velocity sedimentation analysis of [3H]TCDD binding. Particulars: 2 nM [3H]TCDD, 18 hr at 4° C, sucrose gradients.
Assay [17] deals with frog AHR1β. Description: Velocity sedimentation analysis of [3H]TCDD binding. More on the design: species or system Xenopus laevis. Particulars: 2 nM [3H]TCDD, 18 hr at 4° C, sucrose gradients. In outline: as §3
Assay [18] addresses T2, frog AHR1β A354S/N325S mutant. The assay is described as follows: Transactivation. The class given is cell-based.
In assay [19] the target is frog AHR1β T256A mutant (Xenopus laevis, UniProt Q4QY30, T256A). Description: Transactivation. Type of assay: cell-based. In outline:
as §2

The target of assay [20] is frog AHR1β S371T mutant (Xenopus laevis, UniProt Q4QY30, S371T). Description: Transactivation. The class given is cell-based. In outline: as §2
Assay [21] concerns AHR from the common tern. Particulars: common tern AHR vs chicken AHR; cited from earlier work.

Consider `O=Cc1c2[nH]c3ccccc3c2cc2[nH]c3ccccc3c12` [FICZ, 6-formylindolo[3,2b]carbazole], for which the 50% effective concentration (EC50) in assay [1] (read-out: EC50 for reporter gene induction, FICZ, (3 hr), COS-7 cells, AHR1β) is 0.08 nM; in assay [2] (read-out: EC50 for reporter gene induction, FICZ, (3 hr), COS-7 cells, N325S), 0.07 nM; in [3] (read-out: EC50 for reporter gene induction, FICZ, (3 hr), COS-7 cells, chimera), 0.03 ± 0.01 nM; in assay [4] (read-out: EC50 for reporter gene induction, FICZ, (3 hr), COS-7 cells, A354S), 0.04 nM; in assay [5] (read-out: EC50 for reporter gene induction, FICZ, (3 hr), COS-7 cells, A370S), 0.04 nM. The “fold increase in FICZ responsiveness” value in assay [2] (N325S vs AHR1β, 3 hr) is listed as “about 2 fold”; in [5] (A370S vs AHR1β, 3 hr) it was “about 2 fold”. The “fold more responsive to FICZ than AHR1β” value in [3] (chimera vs AHR1β, 3 hr) is listed as 2.7 fold. Also, the “FICZ responsiveness (in words)” value in assay [4] (A354S, 3 hr) is recorded as “restored responsiveness to a level comparable to the chimera”.
Consider `Clc1cc2c(cc1Cl)Oc1cc(Cl)c(Cl)cc1O2` [TCDD, 2,3,7,8-tetrachlorodibenzo-p-dioxin], for which the concentration for a half-maximal effect (EC50) turned out to be 0.5 ± 0.16 nM in assay [6]; 18.6 ± 4.7 nM in [1]; 23.7 ± 8.8 nM in assay [8]; 5.7 ± 1.6 nM in assay [2]; 23 nM in assay [11]; 25.9 ± 1.1 nM in assay [13]. The EC50 was 20.6 ± 8 nM in assay [15]; 1.2 ± 0.4 nM in assay [4]; 1 ± 0.4 nM in assay [5]; 0.8 nM and 0.82 nM in assay [18] (EC50 for reporter gene induction, TCDD, (24 hr), COS-7 cells, A354S/N325S); 23.1 nM in [19]; 13.5 ± 3.3 nM in assay [20]. Also, the “fold lower TCDD affinity than mouse AHR” value in assay [7] and in assay [14] was “more than 25 fold” in each case. In [2] (N325S vs wild type AHR1β), the “fold greater TCDD responsiveness (EC50 decline) relative to AHR1β” value is 3 fold and 3.2 fold. The “TCDD binding (in words)” value in [9] is listed as “greatest TCDD binding”; in [10], “approaching that of the chimera”; in assay [16], “greater TCDD binding than either A354S or A370S”; in assay [17] it was “barely detectable”. Besides, the “reduction of TCDD binding” value in assay [12] is recorded as 40%. Moreover, the figures for the “fold greater TCDD responsiveness relative to AHR1β” value in assay [5] (A370S vs wild type AHR1β) and in assay [18] (N325S/A354S vs wild type AHR1β) were 18.6 fold and about 23 fold, respectively. The “fold lower TCDD affinity than AHR from chicken” value in [21] is reported as 7 fold.
